PubChem BioAssay AID573 (SRMLSC, 2007)
Among all 65,000 compounds or so, about 1,400 (2.2%) were called active.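 Rule for the calls: active = growth inhibition at or above a cutoff equal to the mean over every tested compound plus 3 SD (cut at about 60% in these data); inactive = the rest.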 Only a selection was taken, and actives are over-represented in it overall.

Test: E. coli ΔtolC antibacterial growth inhibition – strain BW25113 ΔtolC::kan, 384-well, primary screen (AID 573)
Conditions: E. coli BW25113 tolC mutant growth, OD615; hits give high values; screened at 10 µM (by protocol)
Summary of the method: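 Test system: E. coli BW25113 ΔtolC::kan bacteria | Medium: Kanamycin-containing LB broth (50 µg/mL) | Dosing: One dose of 10 µM final | Times: 20 h incubation with compound, 37 °C | Detection: Optical density read at 615 nm | Read-out basis: Percent growth inhibition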

| Compound | growth inhibition |
| --- | --- |
| CCC(C)(C)n1nnnc1C(c1cccs1)N1CCN(Cc2ccccc2)CC1 (configuration not stated) | 4.31% (inactive) |
| CCn1cc(C(=O)NCc2ccc3c(c2)OCO3)c2cc(OC)c(OC)cc2c1=O | -12.7% (inactive) |
| CC(C)Cc1cc(C(=O)NCCc2ccccc2)no1 | 9.12% (inactive) |
| CC1CCCCN1S(=O)(=O)c1ccc(C(=O)Nc2nnc(-c3cccs3)o2)cc1 (configuration not stated) | 99.1% (active) |
| CCS(=O)(=O)n1nc(-c2ccc(OC)cc2)nc1SC | 2.8% (inactive) |
| CC1CCCC(C)N1C(=O)CN1CCN(c2nc(-c3ccc(F)cc3)cs2)CC1 (configuration not stated) | 100% (active) |
| CCOc1ccc2nc(NCCNS(=O)(=O)c3ccccc3)c(C#N)cc2c1 | -0.48% (inactive) |
| O=C(CSc1nnc(-c2ccco2)n1CC1CCCO1)c1ccccc1 (configuration not stated) | -11.9% (inactive) |
| CCn1c(SCC(=O)Nc2nc3ccc(OC)cc3s2)nnc1-c1ccoc1C | 27.9% (inactive) |
| COc1ccc(-c2csc(N3CCN(Cc4ccc5c(c4)OCO5)CC3)n2)cc1 | 5.4% (inactive) |
| CC(=O)N1C(=O)C2(Nc3ccccc3N2)c2ccccc21 | -14% (inactive) |
| CCN1CCN(C(=O)CN(C)S(=O)(=O)c2ccc(OC)cc2)CC1 | 8.07% (inactive) |
| O.O.O.O=S(=O)([O-])OC[C@H]1O[C@@H](O[C@]2(COS(=O)(=O)[O-])O[C@H](OS(=O)(=O)[O-])[C@@H](OS(=O)(=O)[O-])[C@@H]2OS(=O)(=O)[O-])[C@H](OS(=O)(=O)[O-])[C@@H](OS(=O)(=O)[O-])[C@@H]1OS(=O)(=O)[O-].[Al] | -6.62% (inactive) |
| O=S(=O)(c1ccc(F)cc1)N1CCN(Cc2ccccc2C(F)(F)F)CC1 | 38.3% (inactive) |
| Cc1ccc(S(=O)(=O)N2CC(=O)Nc3ccccc32)cc1C | -6.32% (inactive) |
| O=C(NCCCNCc1ccccc1)c1ccc(/C=N/O)nc1 | -12.5% (inactive) |
| COc1ccc(N2CC(C)Cn3c2nc2c3c(=O)n(Cc3ccccc3F)c(=O)n2C)c(OC)c1 (configuration not stated) | 13.4% (inactive) |
| COc1cc(C2C(C(=O)c3ccc(C)o3)=C(O)C(=O)N2CCc2ccccc2)ccc1O (configuration not stated) | 5.33% (inactive) |
| Cc1cc(C)c(C#N)c(SCc2ccccc2C(=O)O)n1 | 8.75% (inactive) |
| CCOc1ccccc1Oc1cn[nH]c1-c1ccc(OC)cc1O | 98.2% (active) |
| O=C(NCc1ccco1)C1CCCN(S(=O)(=O)c2cccc3nonc23)C1 (configuration not stated) | -21.5% (inactive) |
| Fc1ccc(Cn2nnnc2C(c2cccs2)N2CCCCCC2)cc1 (configuration not stated) | 85.7% (active) |
| O=C(Nc1nc(-c2ccncc2)cs1)C1COc2ccccc2O1 (configuration not stated) | 36.7% (inactive) |
| O=C(O)C1CC=CCC1C(=O)NCCc1ccccc1 (configuration not stated) | -21.4% (inactive) |
| CCN=C1SC(CC(=O)Nc2ccc(C)cc2)C(=O)N1CC (configuration not stated) | -9.63% (inactive) |
| CCCOc1ccc2c3c(c(=O)oc2c1OCCC)CCC3 | 73% (active) |
| COc1ccc(-c2n[nH]c(C)c2-c2ccc(OC)c(OC)c2)c(O)c1 | 38.4% (inactive) |
